# Columns and labels:
# Homo sapiens = species: Homo sapiens; assay: In vitro growth inhibitory activity against human lymphoblastic leukemia cells; assay type: functional; conditions: read-out: ID50 (the source's name)
# In short: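 CCRF-CEM human lymphoblastic leukemia cells in log-phase growth; compounds dissolved in Me₂SO, final growth medium 1% Me₂SO.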
# [1] = In vitro growth inhibitory activity for effect on melting temperature of DNA was determined
# In short: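 DNA thermal denaturation; ΔTm = Tm of DNA-drug complex minus Tm of DNA. Drug 1.4×10⁻⁴ M, DNA (P) 1.4×10⁻³ M in 0.01 M phosphate buffer pH 7.0 with 5×10⁻³ M EDTA and 5% dimethyl sulfoxide.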
# [2] = Therapeutic Index measured as the MTD/MED ratio compared to that of compound 4; conditions: read-out: Therapeutic index
# In short: (§1)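 Therapeutic index is MTD/MED, with ip dosing in 10% dimethyl sulfoxide-saline on a qd 1-4 or q4d 1, 5, 9 schedule. MED is the dose giving a 40% increase in life span over control in P-388-bearing mice. MTD is the LD10 in tumor-free male CDF1 mice (18-23 g) over 21 days, read from a log dose vs. percent mortality plot and averaged over 2-3 experiments.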
# [3] = Therapeutic Index measured as the MTD/MED ratio compared to that of compound 3; conditions: read-out: Therapeutic index; in short: as §1
DNA melting temperature shift (ΔTm) [1] [°C],Compound,IC50 (Homo sapiens) [µg/mL],selectivity ratio [2],selectivity ratio [3]
0,CCN(CC)C(=O)c1c2nc3c(C(=O)N(CC)CC)ccc(C)c3oc-2c(C)c(=O)c1N,~10,–,–
0,CCN(CC)C(=O)c1c2nc3c(C(=O)N(CC)CC)cc(OCC(O)CO)c(C)c3oc-2c(C)c(=O)c1N (stereo not drawn),~10,–,–

# The remaining lines, values behind:
Compound,DNA melting temperature shift (ΔTm) [1] [°C],IC50 (Homo sapiens) [µg/mL],selectivity ratio [2],selectivity ratio [3]
Cc1c2oc3c(C)c(OCC4CO4)cc(C(=O)N[C@H]4C(=O)N[C@@H](C(C)C)C(=O)N5CCC[C@H]5C(=O)N(C)CC(=O)N(C)[C@@H](C(C)C)C(=O)O[C@H]4C)c3nc-2c(C(=O)N[C@H]2C(=O)N[C@@H](C(C)C)C(=O)N3CCC[C@H]3C(=O)N(C)CC(=O)N(C)[C@@H](C(C)C)C(=O)O[C@H]2C)c(N)c1=O (stereo partly drawn),6,–,–,–
Cc1c2oc3c(C)c(O)c(N)c(C(=O)N[C@H]4C(=O)N[C@@H](C(C)C)C(=O)N5CCC[C@H]5C(=O)N(C)CC(=O)N(C)[C@H](C(C)C)C(=O)O[C@H]4C)c3nc-2c(C(=O)N[C@@H]2C(=O)N[C@H](C(C)C)C(=O)N3CCC[C@@H]3C(=O)N(C)CC(=O)N(C)[C@@H](C(C)C)C(=O)O[C@@H]2C)cc1=O,6.7,–,–,–
Cc1c2oc3c(C)c(OCC4CO4)cc(C(=O)N[C@@H]4C(=O)N[C@H](C(C)C)C(=O)N5CCC[C@H]5C(=O)N(C)CC(=O)N(C)[C@@H](C(C)C)C(=O)O[C@@H]4C)c3nc-2c(C(=O)N[C@@H]2C(=O)N[C@H](C(C)C)C(=O)N3CCC[C@H]3C(=O)N(C)CC(=O)N(C)[C@@H](C(C)C)C(=O)O[C@@H]2C)c(N)c1=O (stereo partly drawn),–,–,43,72
